This note sets out measurements from the array DNA melting data of Ke et al. (doi:10.1101/2024.01.08.574731).

A short description of series [1]: folding enthalpy; higher = less favourable; fluorescence melt of hairpins on a sequencing array, two-state fit. Particulars: sodium 0.088 M. The method in brief: (§1)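 Cy3 fluorescence of library hairpins on a sequenced MiSeq flow cell, with annealed Cy3 and quencher oligos, was imaged in 50 mM Na-HEPES pH 8.0, 25 mM NaCl in 2.5 °C steps up to 60 °C. Signals were normalised to pre-quench Cy3 and to control variants. Melting temperature and folding enthalpy came from bootstrapped two-state fits, inverse-variance combined over four replicates. Fitted temperatures were raised by 9.35 °C to match UV melts.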

A short description of series [2]: melting temperature; fluorescence melt of hairpins on a sequencing array, two-state fit, raised by 9.35 °C to match UV melts. Particulars: sodium 0.088 M. The method in brief: as §1

For GATGTTGGAAACAGTATC (((..((....))..))), in series [1], the folding enthalpy is -10.2 kcal/mol. Besides, the Tm in series [2] stood at 27 °C.

On to GATCGTTACTACGATC ((((((....)))))), for which the folding enthalpy in series [1] was -42.8 kcal/mol. The Tm in series [2] is 55.1 °C.

With GGGCTCGAAAGAGTGCCC ((((((....)))..))), the folding enthalpy in series [1] is -34.1 kcal/mol. Besides, in series [2], the Tm turned out to be 51.3 °C.

Take GCGTGTGGAAACACGTGC ((..(((....)))..)): the folding enthalpy in series [1] was -19.1 kcal/mol. In addition, the Tm in series [2] was determined as 63.1 °C.

Take GATCAAGGAGTTGATC ((((((....)))))): the folding enthalpy in series [1] was -29.5 kcal/mol. Also, the Tm in series [2] came to 45.3 °C.

Take GATCATCGCTATGATC ((((((....)))))): the folding enthalpy in series [1] was -38.8 kcal/mol. Moreover, the Tm in series [2] was 47.2 °C.

In the case of CGGGGCCGGAAACGGCCG (((..(((....)))))), in series [1], the folding enthalpy was -4.87 kcal/mol. The Tm in series [2] worked out at 53.8 °C.

In the case of GTCGGGGGAAACCCCGGC (.(((((....))))).), the folding enthalpy in series [1] is -22 kcal/mol. In series [2], the Tm is 62.5 °C.

On to GCCCAGCGAAAGCTCGGC (((.(((....))).))), for which the folding enthalpy in series [1] was -40.4 kcal/mol. In addition, the Tm in series [2] amounted to 51.3 °C.

In the case of GATCCGGCTCCGGATC ((((((....)))))), the folding enthalpy in series [1] was -38.4 kcal/mol. Besides, the Tm in series [2] is 59.1 °C.

As for GATCACAACAGTGATC ((((((....)))))), in series [1], the folding enthalpy is -41.7 kcal/mol. Also, the Tm in series [2] was 58.7 °C.

As for GCTTGCGGAAACGCGAGC (((.(((....))).))), in series [1], the folding enthalpy was -29.3 kcal/mol. Also, in series [2], the Tm amounted to 64 °C.

For CATGGGAAACCATG (((((....))))), the folding enthalpy in series [1] is -22.3 kcal/mol. In addition, in series [2], the Tm worked out at 47.8 °C.

As to GGGAGAGCGAAAGCTCCC (((..(((....)))))), the folding enthalpy in series [1] was -15.8 kcal/mol. The Tm in series [2] came to 53.7 °C.

Regarding GTTGACGAAAGTCGGAAC ((((((....)))..))), the folding enthalpy in series [1] is -8.87 kcal/mol. Besides, the Tm in series [2] was 32.7 °C.

In the case of GACCACGAAAGTGGTGTC ((((((....)))..))), the folding enthalpy in series [1] was -12.2 kcal/mol. In series [2], the Tm is 55.4 °C.

For the sequence AGACAGAAATGTCT (((((....))))), the folding enthalpy in series [1] was -15.8 kcal/mol. For the same sequence, the Tm in series [2] is 41.7 °C.

For the sequence GCGGGAGCGAAAGCTCGC (((..(((....)))))), in series [1], the folding enthalpy was -10.9 kcal/mol. The Tm in series [2] worked out at 55.8 °C.

With GGAGTAGGAAACTATTCC (((.(((....))).))), the folding enthalpy in series [1] was -21.4 kcal/mol. Moreover, the Tm in series [2] came to 37.5 °C.

Turning to GATGTTGGAAACAACATC (((((((....))))))), the folding enthalpy in series [1] is -44.6 kcal/mol. Besides, the Tm in series [2] came to 58.4 °C.

For GGCTTCGAAAGAATGGCC ((((((....)))..))), the folding enthalpy in series [1] is -25.2 kcal/mol. For the same sequence, the Tm in series [2] stood at 42.2 °C.

Turning to GCTTTGCGAAAGCCAGGC ((.(.((....)).).)), in series [1], the folding enthalpy was -10.2 kcal/mol. In addition, the Tm in series [2] is 38.3 °C.

As for TGCGTGAAAACGCA (((((....))))), the folding enthalpy in series [1] was -18.1 kcal/mol. Also, the Tm in series [2] stood at 66.2 °C.

Take GAGCACGAAAGTGGTCTC ((((((....)))..))): the folding enthalpy in series [1] was -24 kcal/mol. For the same sequence, in series [2], the Tm amounted to 60 °C.

As for GATCTTGGGAAGATC ((((((...)))))), in series [1], the folding enthalpy was -22.8 kcal/mol. The Tm in series [2] came to 39.7 °C.

Regarding GCCTTGCGAAAGCGGGGC (((..((....))..))), the folding enthalpy in series [1] was -33.2 kcal/mol. The Tm in series [2] came out at 65.2 °C.

GAGAAGGGAAACTTTCTC (((((.(....).))))): the folding enthalpy in series [1] is -22.7 kcal/mol. For the same sequence, the Tm in series [2] is 31.8 °C.

As to GTGCTGCCGAAAGGCCAC (((..(((....)))))), the folding enthalpy in series [1] was -11.5 kcal/mol. Also, in series [2], the Tm was 48.1 °C.

Take GCGAGCGATCGC ((((....)))): the folding enthalpy in series [1] was -25.3 kcal/mol. Besides, in series [2], the Tm was determined as 53.5 °C.

In the case of GCACCGCGAAAGCGTGGC ((..(((....)))..)), the folding enthalpy in series [1] was -16.5 kcal/mol. In addition, the Tm in series [2] amounted to 56.1 °C.

Take GGCTTTGGAAACAAGGTC (.(.(((....))).).): the folding enthalpy in series [1] is -13.9 kcal/mol. Further, in series [2], the Tm was determined as 32.2 °C.

For AGAGTGAAAACTCT (((((....))))), the folding enthalpy in series [1] is -16.6 kcal/mol. The Tm in series [2] stood at 40.8 °C.

With GCGGTAGACCGC ((((....)))), in series [1], the folding enthalpy is -25.7 kcal/mol. In series [2], the Tm is 60.8 °C.

For the sequence TAGACGAAAGTCTA (((((....))))), the folding enthalpy in series [1] was -15.3 kcal/mol. The Tm in series [2] is 50.9 °C.

Consider GCGAGGGTCGC ((((...)))), for which the folding enthalpy in series [1] is -7.26 kcal/mol. Besides, the Tm in series [2] is 62 °C.

Regarding GATCTGAGAGCAGATC ((((((....)))))), the folding enthalpy in series [1] was -37.2 kcal/mol. Further, the Tm in series [2] turned out to be 46.1 °C.

Regarding GGCCCTCCGAAAGGAGCC (((..(((....)))))), the folding enthalpy in series [1] was -10.6 kcal/mol. Further, the Tm in series [2] came out at 38.4 °C.
